Data reported in ChEMBL document CHEMBL1143394, “Benzopyridooxathiazepine derivatives as novel potent antimitotic agents” (Bioorg Med Chem, 2009).

Key:
L1210 [1] = experiment: Cytotoxicity against mouse L1210 cells after 48 hrs by MTT assay; type: functional, cell-based; settings: L1210, 48 h
How it was run: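 Murine L1210 cells in RPMI 1640 with 10% FCS, glutamine, antibiotics and HEPES pH 7.4, exposed 48 h to graded concentrations. MTT added for 4 h at 37 °C, formazan dissolved in DMSO, OD 540 nm. IC50 (50% OD reduction vs untreated controls) by linear regression on linear zone of dose–response; triplicate.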

[2] = Inhibition of tubulin polymerization
L1210 [3] = experiment: Cell cycle arrest in mouse L1210 cells assessed as accumulation at S phase at 100 nM after 21 hrs by flow cytometry using propidium iodide staining; type: functional
How it was run: (§1)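 L1210 cells exposed to compound for 21 h (two doubling times), fixed in 70% ethanol, washed, stained 30 min at 20 °C in D-PBS with RNAse and propidium iodide; 10⁴ cells per sample analysed by flow cytometry for G1, S, G2+M and 8N (tetraploid) fractions.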

HT-29 = experiment: Cytotoxicity against human HT29 cells after 96 hrs by MTA assay; type: functional
How it was run: (§2)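 Adherent DU145, HT29, A549, KB 3-1 and KB-A1 cells grown in RPMI 1640 with 10% FCS, 2 mM glutamine, antibiotics and HEPES pH 7.4. Seeded, grown 2 days, then exposed to compound 96 h (about 4 doubling times). MTT added for 4 h at 37 °C, formazan dissolved in DMSO, read at 540 nm. IC50 from linear regression on linear part of dose–response; triplicate.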

L1210 [4] = experiment: Cell cycle arrest in mouse L1210 cells assessed as accumulation of tetraploid cells at 100 nM after 21 hrs by flow cytometry using propidium iodide staining; type: functional; how it was run: as §1
L1210 [5] = experiment: Cell cycle arrest in mouse L1210 cells assessed as accumulation at G2/M phase at 100 nM after 21 hrs by flow cytometry using propidium iodide staining; type: functional; how it was run: as §1
L1210 [6] = experiment: Cell cycle arrest in mouse L1210 cells assessed as accumulation at G1 phase at 100 nM after 21 hrs by flow cytometry using propidium iodide staining; type: functional; how it was run: as §1
L1210 [7] = experiment: Cell cycle arrest in mouse L1210 cells assessed as accumulation at S phase at 50 nM after 21 hrs by flow cytometry using propidium iodide staining; type: functional; how it was run: as §1
L1210 [8] = experiment: Cell cycle arrest in mouse L1210 cells assessed as accumulation at G1 phase at 50 nM after 21 hrs by flow cytometry using propidium iodide staining; type: functional; how it was run: as §1
DU-145 = experiment: Cytotoxicity against human DU145 cells after 96 hrs by MTA assay; type: functional; how it was run: as §2
L1210 [9] = experiment: Cell cycle arrest in mouse L1210 cells assessed as accumulation of tetraploid cells at 50 nM after 21 hrs by flow cytometry using propidium iodide staining; type: functional; how it was run: as §1
L1210 [10] = experiment: Cell cycle arrest in mouse L1210 cells assessed as accumulation at G2/M phase at 50 nM after 21 hrs by flow cytometry using propidium iodide staining; type: functional; how it was run: as §1
L1210 [11] = experiment: Cell cycle arrest in mouse L1210 cells assessed as accumulation of tetraploid cells at 25 nM after 21 hrs by flow cytometry using propidium iodide staining; type: functional; how it was run: as §1
A549 = experiment: Cytotoxicity against human A549 cells after 96 hrs by MTA assay; type: functional; how it was run: as §2
[12] = Metabolic stability in human liver microsomes assessed as bioavailability; type: ADME, Microsome; settings: read-out: Metabolic Bioavailability
L1210 [13] = experiment: Cell cycle arrest in mouse L1210 cells assessed as accumulation at G1 phase at 25 nM after 21 hrs by flow cytometry using propidium iodide staining; type: functional; how it was run: as §1
[14] = Metabolic stability in mouse liver microsomes assessed as bioavailability; type: ADME, Microsome; settings: read-out: Metabolic Bioavailability
P388 [15] = experiment: Antitumor activity against mouse P388 cells xenografted in B6D2F1 mouse assessed as survivality at 100 mg/kg, iv; type: functional
How it was run: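 P388 murine leukemia cells inoculated intraperitoneally (10⁶ cells/mouse) into B6D2F1 mice on day 0. Single intravenous dose given on day 1. Readout is percent T/C: median survival time of treated mice divided by median survival time of controls, ×100.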

P388 [16] = experiment: Antitumor activity against mouse P388 cells xenografted in B6D2F1 mouse assessed as survivality at 50 to 100 mg/kg, ip; type: functional; settings: dose mg/kg 50-100, route intraperitoneal
[17] = Cytotoxicity against human KB-3-1 cells after 96 hrs by MTA assay; type: functional; how it was run: as §2
L1210 [18] = experiment: Cell cycle arrest in mouse L1210 cells assessed as accumulation at S phase at 25 nM after 21 hrs by flow cytometry using propidium iodide staining; type: functional; how it was run: as §1
L1210 [19] = experiment: Cell cycle arrest in mouse L1210 cells assessed as accumulation at G2/M phase at 25 nM after 21 hrs by flow cytometry using propidium iodide staining; type: functional; how it was run: as §1
[20] = Cytotoxicity against adriamycin-resistant human KB-A1 cells after 96 hrs by MTA assay; type: functional; how it was run: as §2
P388 [21] = experiment: Antitumor activity against mouse P388 cells xenografted in B6D2F1 mouse at 100 mg/kg, iv relative to control; type: functional
How it was run: (§3)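 P388 leukaemia cells inoculated ip at 10⁶ cells/mouse into B6D2F1 mice on day 0; compound given once ip or iv on day 1. Result expressed as % T/C = median survival time of treated over untreated controls ×100.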

P388 [22] = experiment: Antitumor activity against mouse P388 cells xenografted in B6D2F1 mouse at 50 to 100 mg/kg, ip relative to control; type: functional; settings: dose mg/kg 50-100; route intraperitoneal; how it was run: as §3
L1210 [23] = experiment: Cell cycle arrest in mouse L1210 cells assessed as accumulation at G2/M phase at 200 nM after 21 hrs by flow cytometry using propidium iodide staining; type: functional; how it was run: as §1
L1210 [24] = experiment: Cell cycle arrest in mouse L1210 cells assessed as accumulation at S phase at 200 nM after 21 hrs by flow cytometry using propidium iodide staining; type: functional; how it was run: as §1
L1210 [25] = experiment: Cell cycle arrest in mouse L1210 cells assessed as accumulation at G1 phase at 200 nM after 21 hrs by flow cytometry using propidium iodide staining; type: functional; how it was run: as §1
L1210 [26] = experiment: Cell cycle arrest in mouse L1210 cells assessed as accumulation of tetraploid cells at 200 nM after 21 hrs by flow cytometry using propidium iodide staining; type: functional; how it was run: as §1

SMILES: O=S1(=O)Oc2ccccc2N=C2C1=CC=CN2CCc1ccc(-c2ccccc2)cc1
- IC50 (L1210 [1]): 5 µM

SMILES: COc1ccc(CCN2c3ccccc3OS(=O)(=O)c3cccnc32)cc1
- IC50 (L1210 [1]): 26.5 µM

SMILES: O=S1(=O)Oc2ccccc2N=C2C1=CC=CN2CCc1ccc(O)cc1
- IC50 (L1210 [1]): 0.6 µM

SMILES: COc1ccc(CCN2c3cc(OC)ccc3OS(=O)(=O)c3cccnc32)cc1
- IC50 (L1210 [1]): 11.2 µM

SMILES: COc1ccc(CN2c3ccccc3OS(=O)(=O)c3cccnc32)cc1
- IC50 (L1210 [1]): 0.77 µM

SMILES: COc1ccc(CCCN2c3ccccc3OS(=O)(=O)c3cccnc32)cc1
- IC50 (L1210 [1]): 15.4 µM

SMILES: COc1ccc(CN2C=CC=C3C2=Nc2ccccc2OS3(=O)=O)cc1
- IC50 (L1210 [1]): 3.2 µM

SMILES: COc1ccccc1CCN1C=CC=C2C1=Nc1ccccc1OS2(=O)=O
- IC50 (L1210 [1]): 14.8 µM

SMILES: COc1cc([C@@H]2c3cc4c(cc3C[C@H]3COC(=O)[C@@H]32)OCO4)cc(OC)c1OC
- INH [2]: 2.4 µM

SMILES: COc1ccc(CCN2C=CC=C3C2=Nc2cc(C)ccc2OS3(=O)=O)cc1
- Activity (L1210 [3]): 3%
- Activity (HT-29): 50.2 nM
- Activity (L1210 [4]): 75%
- Activity (L1210 [5]): 17%
- IC50 (L1210 [1]): 0.037 µM
- Activity (L1210 [6]): 4%

SMILES: COc1cccc(CCN2C=CC=C3C2=Nc2ccccc2OS3(=O)=O)c1
- IC50 (L1210 [1]): 0.8 µM

SMILES: COc1ccc(CCCN2C=CC=C3C2=Nc2ccccc2OS3(=O)=O)cc1
- IC50 (L1210 [1]): 8.6 µM

SMILES: COc1ccccc1CCN1c2ccccc2OS(=O)(=O)c2cccnc21
- IC50 (L1210 [1]): > 10 µM

SMILES: COc1ccc(CCN2C=CC=C3C2=Nc2cc(Cl)ccc2OS3(=O)=O)cc1
- Activity (L1210 [7]): 3%
- Activity (HT-29): 27.1 nM
- Activity (L1210 [8]): 3%
- Activity (DU-145): 42.3 nM
- IC50 (L1210 [1]): 0.027 µM
- Activity (L1210 [9]): 65%
- Activity (L1210 [10]): 29%

SMILES: COc1cc(CCN2C=CC=C3C2=Nc2ccccc2OS3(=O)=O)cc(OC)c1OC
- IC50 (L1210 [1]): 27.7 µM

SMILES: COc1ccc(CCN2C=CC=C3C2=Nc2ccccc2OS3(=O)=O)cc1
- Activity (L1210 [11]): 60%
- Activity (A549): 11.5 nM
- INH [2]: 2.2 µM
- Activity (HT-29): 10 nM
- bioavailability [12]: < 12%
- Activity (L1210 [13]): 4%
- bioavailability [14]: < 12%
- Activity (P388 [15]): 41%
- Activity (P388 [16]): 61%
- Activity [17]: 16 nM
- Activity (L1210 [18]): 3%
- Activity (L1210 [19]): 25%
- Activity (DU-145): 17 nM
- IC50 (L1210 [1]): 0.0095 µM
- Activity [20]: 13.2 nM
- T/C (P388 [21]): 141%
- T/C (P388 [22]): 161%

SMILES: COc1ccc(CCN2c3cc(C)ccc3OS(=O)(=O)c3cccnc32)cc1
- IC50 (L1210 [1]): 22.5 µM

SMILES: O=S1(=O)Oc2ccccc2N(CCc2cccc3ccccc23)c2ncccc21
- IC50 (L1210 [1]): > 100 µM

SMILES: COc1cc(CCN2c3ccccc3OS(=O)(=O)c3cccnc32)cc(OC)c1OC
- IC50 (L1210 [1]): 36.8 µM

SMILES: COc1ccc(CCN2C=CC=C3C2=Nc2ccccc2NS3(=O)=O)cc1
- IC50 (L1210 [1]): 0.3 µM

SMILES: O=S1(=O)Oc2ccccc2N=C2C1=CC=CN2CCc1cccc2ccccc12
- IC50 (L1210 [1]): 9.6 µM

SMILES: O=S1(=O)Oc2ccccc2N=C2C1=CC=CN2CCc1ccc(OCc2ccccc2)cc1
- IC50 (L1210 [1]): > 100 µM

SMILES: COc1ccc(CCN2C=CC=C3C2=Nc2cc(OC)ccc2OS3(=O)=O)cc1
- Activity (A549): 99.1 nM
- Activity (L1210 [23]): 22%
- Activity (L1210 [24]): 11%
- Activity (DU-145): 116 nM
- Activity (L1210 [25]): 8%
- IC50 (L1210 [1]): 0.043 µM
- Activity (L1210 [26]): 59%
